Laboratory results from ChEMBL document CHEMBL3745596, “Chlorophenoxy aminoalkyl derivatives as histamine H(3)R ligands and antiseizure agents” (Bioorg Med Chem, 2016).
pKi: −log10 of the molar value. Active and inactive are the calls of the source.

Tests used:
Mus musculus [1] = assay: Anticonvulsant activity in ip dosed CF1 albino mouse assessed as protection against maximal electroshock-induced seizure after 0.25 hrs; assay type: functional
Summary of the method: (§1)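 Male CF-1 mice dosed ip as suspension in 0.5% methylcellulose. Corneal electrodes deliver 60 Hz alternating current, 50 mA for […], after a drop of 0.5% tetracaine HCl in 0.9% NaCl per eye. Protection means abolition of hindlimb tonic extension; scored as protected/tested, or ED50 with 95% confidence interval.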

Mus musculus [2] = assay: Anticonvulsant activity in ip dosed CF1 albino mouse assessed as protection against subcutaneous pentetrazole-induced seizure after 0.25 hrs; assay type: functional
Summary of the method: (§2)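 Male CF-1 mice, ip in 0.5% methylcellulose; pentetrazole at CD97 (85 mg/kg) injected subcutaneously in a loose fold of neck skin. Observed 30 min; absence of even a threshold seizure (single clonic spasm lasting at least 5 s) counted as protection. Scored protected/tested, or ED50.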

Mus musculus [3] = assay: Protective index, ratio of TD50 for ip dosed CF1 albino mouse to ED50 for ip dosed CF1 albino mouse assessed as protection against maximal electroshock-induced seizure after 0.25 hrs; assay type: functional
Rattus norvegicus [4] = assay: Anticonvulsant activity in Sprague-Dawley rat assessed as protection against pilocarpine-induced convulsive status epilepticus at 65 mg/kg, ip; assay type: functional, organism-based
Summary of the method: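 Male Sprague Dawley rats (150–180 g) dosed ip, pilocarpine 50 mg/kg ip given; compound dosed immediately at first behavioral Stage 3 seizure or 30 min later. Number protected from Racine Stage 3 or greater seizures recorded.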

[5] = Neuroprotective activity in hippocampal slice (unknown origin) assessed as protection against kainic acid-induced cell death using propidium iodide staining; assay type: functional; conditions: Hippocampus
Summary of the method: (§3)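 Organotypic hippocampal slice cultures exposed to NMDA or kainic acid alone or with compound; propidium iodide in all wells; PI fluorescence intensity of slices, proportional to cell death, compared with excitotoxin-only slices; qualitative.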

[6] = Neuroprotective activity in hippocampal slice (unknown origin) assessed as protection against NMDA-induced cell death using propidium iodide staining; assay type: functional; conditions: Hippocampus; summary of the method: as §3
Histamine H3 receptor = Histamine H3 receptor (Homo sapiens, UniProt Q9Y5N1); assay: Displacement of [3H]-Nalpha-methylhistamine from human recombinant histamine H3 receptor expressed in HEK293 cells after 90 mins; assay type: cell-based
Mus musculus [7] = assay: Anticonvulsant activity in CF1 albino mouse assessed as protection against maximal electroshock-induced seizure at 3 mg/kg, ip after 0.5 hrs; assay type: functional, organism-based; summary of the method: as §1
Mus musculus [8] = assay: Anticonvulsant activity in CF1 albino mouse assessed as protection against maximal electroshock-induced seizure at 10 mg/kg, ip after 0.5 hrs; assay type: functional, organism-based; summary of the method: as §1
Mus musculus [9] = assay: Anticonvulsant activity in CF1 albino mouse assessed as protection against maximal electroshock-induced seizure at 30 mg/kg, ip after 0.5 hrs; assay type: functional, organism-based; summary of the method: as §1
Mus musculus [10] = assay: Anticonvulsant activity in CF1 albino mouse assessed as protection against maximal electroshock-induced seizure at 30 mg/kg, ip after 4 hrs; assay type: functional, organism-based; summary of the method: as §1
Mus musculus [11] = assay: Anticonvulsant activity in CF1 albino mouse assessed as protection against maximal electroshock-induced seizure at 100 mg/kg, ip after 0.5 hrs; assay type: functional, organism-based; summary of the method: as §1
Mus musculus [12] = assay: Anticonvulsant activity in CF1 albino mouse assessed as protection against maximal electroshock-induced seizure at 100 mg/kg, ip after 4 hrs; assay type: functional, organism-based; summary of the method: as §1
Mus musculus [13] = assay: Anticonvulsant activity in CF1 albino mouse assessed as protection against subcutaneous pentetrazole-induced seizure at 30 mg/kg, ip after 0.5 hrs; assay type: functional, organism-based; summary of the method: as §2
Mus musculus [14] = assay: Anticonvulsant activity in CF1 albino mouse assessed as protection against subcutaneous pentetrazole-induced seizure at 30 mg/kg, ip after 4 hrs; assay type: functional, organism-based; summary of the method: as §2
Mus musculus [15] = assay: Anticonvulsant activity in CF1 albino mouse assessed as protection against subcutaneous pentetrazole-induced seizure at 100 mg/kg, ip after 0.5 hrs; assay type: functional, organism-based; summary of the method: as §2
Mus musculus [16] = assay: Anticonvulsant activity in CF1 albino mouse assessed as protection against subcutaneous pentetrazole-induced seizure at 100 mg/kg, ip after 4 hrs; assay type: functional, organism-based; summary of the method: as §2
Mus musculus [17] = assay: Neurotoxicity in CF1 albino mouse at 3 mg/kg, ip after 0.5 hrs by rotarod test; assay type: toxicity, organism-based; conditions: in vivo
Summary of the method: (§4)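 Rotarod neurotoxicity in male albino CF-1 mice dosed ip with compound suspended in 0.5% methylcellulose. Animal placed on a 1 inch diameter knurled plastic rod rotating at 6 rpm. Neurotoxicity scored when the animal falls off three times within 1 min. Readout is number of animals toxic/number tested at the stated time after dosing. TD50 with 95% confidence interval from the quantitative study.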

Mus musculus [18] = assay: Neurotoxicity in CF1 albino mouse at 10 mg/kg, ip after 0.5 hrs by rotarod test; assay type: toxicity, organism-based; conditions: in vivo
Summary of the method: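 Rotarod neurotoxicity in male CF-1 mice dosed ip as 0.5% methylcellulose suspension: mouse placed on 1 inch knurled rod rotating at 6 rpm; toxicity when the animal falls off three times within 1 min, with other signs noted. Scored as toxic/tested at 0.5 h and 4 h.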

Mus musculus [19] = assay: Neurotoxicity in CF1 albino mouse at 30 mg/kg, ip after 0.5 hrs by rotarod test; assay type: toxicity, organism-based; conditions: in vivo; summary of the method: as §4
Mus musculus [20] = assay: Neurotoxicity in CF1 albino mouse at 30 mg/kg, ip after 4 hrs by rotarod test; assay type: toxicity, organism-based; conditions: in vivo; summary of the method: as §4
Mus musculus [21] = assay: Neurotoxicity in CF1 albino mouse at 100 mg/kg, ip after 4 hrs by rotarod test; assay type: toxicity, organism-based; conditions: in vivo; summary of the method: as §4
Mus musculus [22] = assay: Neurotoxicity in CF1 albino mouse at 300 mg/kg, ip after 4 hrs by rotarod test; assay type: toxicity, organism-based; conditions: in vivo; summary of the method: as §4
Mus musculus [23] = assay: Neurotoxicity in CF1 albino mouse assessed as death and loss of righting reflux at 300 mg/kg, ip after 0.5 hrs by rotarod test; assay type: toxicity, organism-based; conditions: in vivo
Summary of the method: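 Male albino CF-1 mice dosed ip with compound suspended in 0.5% methylcellulose, then placed on a 1-inch knurled plastic rod turning at 6 rpm. A fall three times within 1 min counted as neurotoxicity. Observations were made at 0.5 h and 4 h after dosing. Result given as animals showing toxicity per animals tested, with the kind of toxicity recorded.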

Rattus norvegicus [24] = assay: Anticonvulsant activity in Sprague-Dawley rat assessed as protection against maximal electroshock-induced seizure at 30 mg/kg, po; assay type: functional
Mus musculus [25] = assay: Anticonvulsant activity in CF1 albino mouse assessed as protection against 6 Hz-psychomotor-induced seizure at 100 mg/kg, ip after 0.5 to 1 hr; assay type: functional, organism-based
Summary of the method: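 Male CF-1 mice, ip suspension in 0.5% methylcellulose. Corneal stimulation 0.2 ms monopolar rectangular pulses at 6 Hz, 32 mA for 3 s via constant-current device; mice without minimal clonic phase seizure counted protected. Groups of four; read at 0.25, 0.5, 1, 2, 4 h; result as protected/tested.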

Mus musculus [26] = assay: Neurotoxicity in CF1 albino mouse at 100 mg/kg, ip after 0.25 to 2 hrs by rotarod test; assay type: toxicity, organism-based; conditions: in vivo; summary of the method: as §4
Mus musculus [27] = assay: Neurotoxicity in ip dosed CF1 albino mouse after 0.25 hrs by rotarod test; assay type: toxicity, organism-based; conditions: in vivo
Summary of the method: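 Rotarod neurotoxicity in male albino CF-1 mice dosed ip with compound suspended in 0.5% methylcellulose. Animal placed on a 1 inch diameter knurled plastic rod rotating at 6 rpm. Neurotoxicity scored when the animal falls off three times within 1 min. Readout is number of animals toxic/number tested at the stated time after dosing.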

Chain of Histamine H3 receptor (Q9Y5N1 whole entry): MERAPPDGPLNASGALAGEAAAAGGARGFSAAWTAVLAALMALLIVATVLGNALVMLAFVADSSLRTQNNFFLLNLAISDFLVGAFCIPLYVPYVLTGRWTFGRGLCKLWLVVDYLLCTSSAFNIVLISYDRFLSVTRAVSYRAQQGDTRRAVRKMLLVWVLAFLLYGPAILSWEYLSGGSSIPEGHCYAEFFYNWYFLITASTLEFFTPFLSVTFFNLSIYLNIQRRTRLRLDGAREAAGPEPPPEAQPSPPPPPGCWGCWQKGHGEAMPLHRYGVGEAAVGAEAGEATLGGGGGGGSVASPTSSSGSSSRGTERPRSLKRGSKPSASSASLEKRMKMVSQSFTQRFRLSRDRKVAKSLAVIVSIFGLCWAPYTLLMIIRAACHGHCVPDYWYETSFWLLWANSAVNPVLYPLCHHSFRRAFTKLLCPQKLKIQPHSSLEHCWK

CC1CCCN(CCCCCCOc2ccc(Cl)cc2)C1.O=C(O)C(=O)O (stereo not drawn)
ED50 (Mus musculus [1]): 16.8 mg/kg
ED50 (Mus musculus [2]): > 50 mg/kg
Ratio TD50/ED50 (Mus musculus [3]): 3
Activity (Rattus norvegicus [4]): Active
Activity [5]: inactive
Activity [6]: inactive
pKi (Histamine H3 receptor): 6.69
Activity (Mus musculus [7]): inactive
Activity (Mus musculus [8]): inactive
Activity (Mus musculus [9]): Active
Activity (Mus musculus [10]): inactive
Activity (Mus musculus [11]): Active
Activity (Mus musculus [12]): Active
Activity (Mus musculus [13]): inactive
Activity (Mus musculus [14]): inactive
Activity (Mus musculus [15]): inactive
Activity (Mus musculus [16]): inactive
Activity (Mus musculus [17]): Non-toxic
Activity (Mus musculus [18]): Non-toxic
Activity (Mus musculus [19]): Non-toxic
Activity (Mus musculus [20]): Non-toxic
Activity (Mus musculus [21]): Non-toxic
Activity (Mus musculus [22]): Non-toxic
Activity (Mus musculus [23]): Toxic
Activity (Rattus norvegicus [24]): 25%
Activity (Mus musculus [25]): inactive
Activity (Mus musculus [26]): Toxic
TD50 (median neurotoxic dose) (Mus musculus [27]): 50.4 mg/kg
